Calpain2 inh – calpain II (pig) inhibition | purified calpain II, fluorogenic peptide substrate, 30 min | inhibition, % at 16 µM | 220,000 compounds, 0.37% hits;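 active = inhibition above about 50%, limit read from the data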
PMI act – increases human mannose-6-phosphate isomerase activity; AID 1214; 190,000 compounds, 0.005% hits; purified human PMI, coupled resazurin fluorescence, 20 min; active compounds read high; 1 = vehicle control, 0 substrate-free wells; activation factor at 20 µM; P34949;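 active = activation factor of 2 or more at 20 µM, relative to plate controls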
L major viab – Leishmania major promastigote growth inhibition; Leishmania major promastigotes, resazurin fluorescence viability; inhibition, % at 10 µM; 200,000 compounds, 9% hits; in the data active = inhibition above about 50%;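 also: promastigotes grown with compound for 44 hours at 28 °C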
WT yeast gro inh – growth inhibition of WT yeast, mitochondrial fusion screen | 190,000 compounds, 2.1% hits | inhibition, % at 10 µM | AID 1362 | mitochondrial fusion phenotypic screen, WT strain; in the data active = inhibition above about 58%; tested in S. cerevisiae
PMI act satM6P – PMI (human) activation, high substrate; coupled PMI enzyme assay, resazurin fluorescence, 20 min; active compounds read high; 1 = untreated enzyme, 0 = substrate-free blank; P34949; activation factor at 20 µM; 190,000 compounds, 0.34% hits; AID 1216;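 active = activation factor of 2 or more at 20 µM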
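Material: human phosphomannose isomerase with PGI, G6PDH, diaphorase coupling enzymes. Quantity: 15 ng/mL PMI. Medium: HEPES pH 7.4 buffer with MgCl2 and Tween-20. Reagent: Near-saturating mannose-6-phosphate, 1.0 mM. Compound: 20 µM single dose. Times: enzyme reaction with compound 20 min at room temperature. Detection: resorufin fluorescence at Ex 544/Em 590 nm.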
Rad51 HR inh – Rad51 (human) homologous recombination inhibition; Q06609; hRad51 DNA strand exchange, fluorescence dequenching; inhibition, % at 10 µM; 200,000 compounds, 0.085% hits;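 active = inhibition above 40% at the single screening dose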;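 also: 0% = DMSO control wells and 100% = blanks with heterologous ssDNA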
Target sequence (Q06609 whole entry, looked up): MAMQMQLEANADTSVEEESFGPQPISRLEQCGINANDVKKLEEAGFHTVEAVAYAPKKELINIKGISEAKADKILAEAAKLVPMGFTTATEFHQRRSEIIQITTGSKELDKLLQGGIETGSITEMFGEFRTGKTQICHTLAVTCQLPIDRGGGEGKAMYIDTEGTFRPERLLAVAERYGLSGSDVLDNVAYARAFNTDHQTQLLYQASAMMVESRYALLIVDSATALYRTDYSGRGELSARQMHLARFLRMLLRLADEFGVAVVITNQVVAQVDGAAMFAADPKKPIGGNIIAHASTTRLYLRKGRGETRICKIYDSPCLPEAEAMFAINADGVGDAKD
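material = hRad51 filaments on single-stranded DNA | timing = filaments 15 min 37 °C, then compound 30 min | signal = FRET fluorescence dequenching, excitation 485 nm, emission 520 nm | benchmarks = control wells and blank wells on each plate | evaluation = percent inhibition relative to plate controls and blanks | compound = 10 µM final, single point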
The depositor's hits bear a star. Sampled rows, rich in hits. Any-hit rate of the full collection: about 9.8%.

For CCN(CC)c1ccc2cc(C(C)=O)c(=O)oc2c1 the results were Calpain2 inh -28, PMI act 0.9, L major viab 11, WT yeast gro inh -2, PMI act satM6P 1 and Rad51 HR inh -172.
`CCCCCNC(=O)C1CC=CCC1C(=O)O` (stereo not drawn) gave Calpain2 inh -19, PMI act 1, L major viab -10, WT yeast gro inh -4, PMI act satM6P 1 and Rad51 HR inh -9.
`CCOc1ccc(C(NC(=O)c2ccco2)c2ccc(OC)c(OC)c2)cc1` (stereo not drawn) gave Calpain2 inh 17, PMI act 1, L major viab -3, WT yeast gro inh 0, PMI act satM6P 1 and Rad51 HR inh -3.
Screening CN(CCn1ccnc1)Cc1cn(Cc2ccccc2)nc1-c1ccc2c(c1)OCO2 returned Calpain2 inh 0 and Rad51 HR inh 3.
For COc1ccc(OCCNC2CCCC2)cc1 the results were Calpain2 inh 2, PMI act 0.8, L major viab 61*, WT yeast gro inh -13, PMI act satM6P 0.9 and Rad51 HR inh 4.
C=CCCC(=O)Nc1nc(C)c(-c2csc(Nc3ccccc3OC)n2)s1 was read as Calpain2 inh -5, PMI act 0.8, L major viab 70*, WT yeast gro inh -11, PMI act satM6P 0.8 and Rad51 HR inh -2.
Screening Cc1cccc2cc3c(N)c(C(=O)N4CCOCC4)sc3nc12 returned Calpain2 inh -28, PMI act 1.3, L major viab -7, WT yeast gro inh 30, PMI act satM6P 2.1* and Rad51 HR inh -8.
Screening NS(=O)(=O)c1cc(C(=O)OCC(=O)Nc2ccc(N3CCCCC3)cc2)ccc1Cl returned Calpain2 inh 8 and Rad51 HR inh 2.
`Oc1ccccc1CN1CCC(C(O)(c2ccccc2)c2ccccc2)CC1` gave Calpain2 inh 3, PMI act 0.9, L major viab 56*, WT yeast gro inh 9, PMI act satM6P 0.9 and Rad51 HR inh -41.
Screening Cc1cccnc1CCNC(=O)CC1C(=O)NCCN1CC1CCCCC1 (stereo not drawn) returned Calpain2 inh -47, PMI act 1, L major viab -2, WT yeast gro inh 9, PMI act satM6P 0.9 and Rad51 HR inh 5.
COc1ccc(CN2CCC(C(=O)N(C)CCc3ccc(OC)c(OC)c3)CC2)c(OC)c1 was read as Calpain2 inh -25, PMI act 0.9, L major viab -9, WT yeast gro inh -2, PMI act satM6P 1 and Rad51 HR inh 4.
`CCC(CO)n1c(SCc2cc([N+](=O)[O-])cc3c2OCOC3)nc2ccccc2c1=O` (stereo not drawn) gave Calpain2 inh 19, PMI act 1, L major viab 81*, WT yeast gro inh 53, PMI act satM6P 0.9 and Rad51 HR inh -3.
Screening CCOc1nc(NCc2ccco2)nc(Nc2ccc(OC)cc2)n1 returned Calpain2 inh 4, PMI act 0.9, L major viab 84*, WT yeast gro inh 6, PMI act satM6P 0.9 and Rad51 HR inh 10.
`CC(NC(=O)CCN1N=C(c2ccccc2)CCC1=O)c1ccc2c(c1)OCCO2` (stereo not drawn) gave Calpain2 inh 27, PMI act 1, L major viab 5, WT yeast gro inh 11, PMI act satM6P 1 and Rad51 HR inh -3.
For COc1cc2c(cc1OC)C1Cc3ccc(OC)c(OC)c3CN1CC2 (stereo not drawn) the results were Calpain2 inh 2, PMI act 1.1, L major viab 95*, WT yeast gro inh -18, PMI act satM6P 0.9 and Rad51 HR inh 10.
Screening Cc1cccnc1NC1CCCCC1 returned Calpain2 inh 8, PMI act 1, L major viab -3, WT yeast gro inh 9, PMI act satM6P 1 and Rad51 HR inh -5.
Screening CCOC(=O)/C(C#N)=C/c1cc2ccccc2nc1Cl returned Calpain2 inh -4, PMI act 0.8, L major viab 4, WT yeast gro inh 25, PMI act satM6P 0.8 and Rad51 HR inh 1.
Screening CCOc1cc(/C=C/c2cc(C(=O)O)c3ccccc3n2)ccc1O returned Calpain2 inh 20, PMI act 1.2, L major viab 75*, WT yeast gro inh 10, PMI act satM6P 1 and Rad51 HR inh -2.
`CCOc1ccc2nc(NC(=O)C(NS(=O)(=O)c3cccs3)C(C)C)sc2c1` (stereo not drawn) gave Calpain2 inh 1, PMI act 1, L major viab 33, WT yeast gro inh 7, PMI act satM6P 1 and Rad51 HR inh 2.
`CCc1cc2c(=O)c(-c3cnn(-c4ccccc4)c3)c(C)oc2cc1OCC(=O)Nc1cccc(C)c1` gave Calpain2 inh 33, PMI act 1, L major viab 66*, WT yeast gro inh 7, PMI act satM6P 1.1 and Rad51 HR inh 16.
O=C(O)c1ccc(N2CCS(=O)(=O)CC2)cc1 was read as Calpain2 inh -27, PMI act 1.1, L major viab -3, WT yeast gro inh -16, PMI act satM6P 1 and Rad51 HR inh -1.
`CN1CCN(Cc2cc(=O)oc3cc4c(cc23)CCC4)CC1` gave Calpain2 inh -15, PMI act 0.9, L major viab 65*, WT yeast gro inh -12, PMI act satM6P 0.9 and Rad51 HR inh 5.
`CNC(=S)NNc1nc(C)cc(C)n1` gave Calpain2 inh 20, PMI act 1.1, L major viab -6, WT yeast gro inh -1, PMI act satM6P 1 and Rad51 HR inh 5.
Screening COC(=O)[C@@]1(Cc2ccc(OC)cc2)[C@H]2c3cc(C(=O)N(C)C)n(Cc4ccc(OC(F)(F)F)cc4)c3C[C@H]2CN1C(=O)c1ccccc1 returned Calpain2 inh -77, PMI act 0.9, L major viab 50*, WT yeast gro inh 35, PMI act satM6P 0.9 and Rad51 HR inh -8.
Screening CC1(c2nnc(Cc3ccccc3)o2)CC(c2cccnc2)=NO1 (stereo not drawn) returned Rad51 HR inh 1.
Cc1ccc(-n2c(SCC(=O)N3Cc4ccccc4CC3C(=O)O)nnc2-c2cccnc2)c(C)c1 (stereo not drawn) was read as Calpain2 inh -7, PMI act 1, L major viab -8, WT yeast gro inh -12, PMI act satM6P 1.1 and Rad51 HR inh 7.
For Cc1cccc(CN2CCN(C(=S)Nc3ccccc3)CC2)c1 the results were Calpain2 inh -16, PMI act 1, L major viab -5, WT yeast gro inh 8, PMI act satM6P 1.1 and Rad51 HR inh -2.
`COc1ccc(-n2cc(C#N)c(=O)n(Cc3ccc(F)cc3)c2=O)cc1` gave Calpain2 inh -39, PMI act 1.2, L major viab 13, WT yeast gro inh -22, PMI act satM6P 1 and Rad51 HR inh 9.
For COc1cc(CNc2nc(C)c([N+](=O)[O-])c(C)c2C#N)cc(OC)c1 the results were Calpain2 inh 66*, PMI act 0.9, L major viab -5, WT yeast gro inh -8, PMI act satM6P 0.8 and Rad51 HR inh -9.

Source: PubChem BioAssay
